Assay results taken from ChEMBL document CHEMBL1142148, “Antibiotic susceptibility profile of bifidobacteria as affected by oxgall, acid, and hydrogen peroxide stress” (2007).

Key:
Bifidobacterium longum [1] = test: Antimicrobial activity against 60 min 1 M HCl-stressed Bifidobacterium longum ATCC 15707 after 18 hrs; assay type: functional
Procedure, shortened: (§1)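 Mid-log MRS culture pelleted and resuspended in MRS broth brought to pH 2.0 with 1 M HCl, held anaerobically at 37°C for 60 min, then subcultured in MRS (pH 6.5) for 24 h anaerobically before MIC testing by broth microdilution (as for unstressed cells). Table footnote gives 18 h anaerobic regrowth after the stress. MIC is the median of four repetitions.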

Bifidobacterium breve [2] = test: Antimicrobial activity against Bifidobacterium breve R0070; assay type: functional
Procedure, shortened: (§2)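 Broth microdilution in MRS plus 0.05% L-cysteine-HCl. Mid-log culture adjusted to OD650 0.1, giving about 2.5 × 10^4 to 5.0 × 10^4 CFU/well, then added to twofold serial dilutions of agent. Plates incubated anaerobically at 37°C for 18 h and read at OD650. MIC is the lowest concentration matching the uninoculated blank OD, taken as the median of four repeats.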

[3] = tested on: Bifidobacterium thermophilum; test: Antimicrobial activity against Bifidobacterium thermophilum ATCC 25866; assay type: functional; procedure, shortened: as §2
Bifidobacterium longum [4] = test: Antimicrobial activity against 90 mins oxgall-stressed Bifidobacterium longum R0175 after 18 hrs; assay type: functional
Procedure, shortened: (§3)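 Cells pelleted from mid-log MRS culture and resuspended in MRS (initial pH 6.5) with 0.3% (wt/vol) oxgall for 90 min anaerobically at 37°C. They were then regrown in MRS pH 6.5 for 24 h (footnote: 18 h) anaerobically and tested for MIC by the same broth microdilution assay. Median of four repetitions.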

[5] = tested on: Bifidobacterium pseudolongum; test: Antimicrobial activity against 90 mins oxgall-stressed Bifidobacterium pseudolongum ATCC 25562 after 18 hrs; assay type: functional; procedure, shortened: as §3
Bifidobacterium breve [6] = test: Antimicrobial activity against 90 mins oxgall-stressed Bifidobacterium breve R0070 after 18 hrs; assay type: functional; procedure, shortened: as §3
Bifidobacterium longum [7] = test: Antimicrobial activity against Bifidobacterium longum P/N 601377; assay type: functional; procedure, shortened: as §2
Bifidobacterium longum [8] = test: Antimicrobial activity against Bifidobacterium longum R0175; assay type: functional; procedure, shortened: as §2
Bifidobacterium animalis [9] = test: Antimicrobial activity against 90 mins hydrogen peroxide-stressed Bifidobacterium animalis ATCC 27536 after 18 hrs; assay type: functional
Procedure, shortened: (§4)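 Stress applied for 90 min at 37°C under anaerobic conditions, using MRS (initial pH 6.5) containing H2O2 at each strain's own inhibitory concentration. The H2O2 level was set beforehand by microplate tolerance testing. Challenged cells were regrown in MRS for 24 h (footnote: 18 h) before MIC testing by broth microdilution. Median of four repetitions.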

Bifidobacterium bifidum [10] = test: Antimicrobial activity against 90 mins oxgall-stressed Bifidobacterium bifidum BB12 after 18 hrs; assay type: functional; procedure, shortened: as §3
Bifidobacterium bifidum [11] = test: Antimicrobial activity against 60 min 1 M HCl-stressed Bifidobacterium bifidum R0071 after 18 hrs; assay type: functional; procedure, shortened: as §1
Bifidobacterium animalis [12] = test: Antimicrobial activity against Bifidobacterium animalis ATCC 27536; assay type: functional; procedure, shortened: as §2
Bifidobacterium bifidum [13] = test: Antimicrobial activity against 90 mins hydrogen peroxide-stressed Bifidobacterium bifidum R0071 after 18 hrs; assay type: functional; procedure, shortened: as §4
[14] = tested on: Bifidobacterium thermophilum; test: Antimicrobial activity against 90 mins oxgall-stressed Bifidobacterium thermophilum ATCC 25866 after 18 hrs; assay type: functional; procedure, shortened: as §3
Bifidobacterium longum [15] = test: Antimicrobial activity against Bifidobacterium longum ATCC 15707; assay type: functional; procedure, shortened: as §2
[16] = tested on: Bifidobacterium pseudolongum; test: Antimicrobial activity against 60 min 1 M HCl-stressed Bifidobacterium pseudolongum ATCC 25562 after 18 hrs; assay type: functional; procedure, shortened: as §1
[17] = Antimicrobial activity against 90 mins oxgall-stressed Bifidobacterium infantis ATCC 15697 after 18 hrs; assay type: functional, Bifidobacterium longum subsp. infantis; conditions: Bifidobacterium longum; procedure, shortened: as §3
Bifidobacterium bifidum [18] = test: Antimicrobial activity against Bifidobacterium bifidum R0071; assay type: functional; procedure, shortened: as §2
Bifidobacterium breve [19] = test: Antimicrobial activity against 60 min 1 M HCl-stressed Bifidobacterium breve ATCC 15700 after 18 hrs; assay type: functional; procedure, shortened: as §1
Bifidobacterium longum [20] = test: Antimicrobial activity against 90 mins oxgall-stressed Bifidobacterium longum ATCC 15707 after 18 hrs; assay type: functional; procedure, shortened: as §3
Bifidobacterium longum [21] = test: Antimicrobial activity against 60 min 1 M HCl-stressed Bifidobacterium longum P/N 601377 after 18 hrs; assay type: functional; procedure, shortened: as §1
Bifidobacterium bifidum [22] = test: Antimicrobial activity against 90 mins hydrogen peroxide-stressed Bifidobacterium bifidum BB12 after 18 hrs; assay type: functional; procedure, shortened: as §4
Bifidobacterium longum [23] = test: Antimicrobial activity against 90 mins hydrogen peroxide-stressed Bifidobacterium longum P/N 601377 after 18 hrs; assay type: functional; procedure, shortened: as §4
[24] = Antimicrobial activity against Bifidobacterium infantis ATCC 15697; assay type: functional, Bifidobacterium longum subsp. infantis; conditions: Bifidobacterium longum; procedure, shortened: as §2
Bifidobacterium bifidum [25] = test: Antimicrobial activity against 60 min 1 M HCl-stressed Bifidobacterium bifidum BB12 after 18 hrs; assay type: functional; procedure, shortened: as §1
Bifidobacterium longum [26] = test: Antimicrobial activity against 90 mins hydrogen peroxide-stressed Bifidobacterium longum ATCC 15707 after 18 hrs; assay type: functional; procedure, shortened: as §4
Bifidobacterium bifidum [27] = test: Antimicrobial activity against Bifidobacterium bifidum BB12; assay type: functional; procedure, shortened: as §2
Bifidobacterium longum [28] = test: Antimicrobial activity against 90 mins hydrogen peroxide-stressed Bifidobacterium longum R0175 after 18 hrs; assay type: functional; procedure, shortened: as §4
Bifidobacterium animalis [29] = test: Antimicrobial activity against 90 mins oxgall-stressed Bifidobacterium animalis ATCC 27536 after 18 hrs; assay type: functional; procedure, shortened: as §3
Bifidobacterium breve [30] = test: Antimicrobial activity against 90 mins hydrogen peroxide-stressed Bifidobacterium breve R0070 after 18 hrs; assay type: functional; procedure, shortened: as §4
[31] = Antimicrobial activity against 60 min 1 M HCl-stressed Bifidobacterium infantis ATCC 15697 after 18 hrs; assay type: functional, Bifidobacterium longum subsp. infantis; conditions: Bifidobacterium longum; procedure, shortened: as §1
[32] = tested on: Bifidobacterium pseudolongum; test: Antimicrobial activity against Bifidobacterium pseudolongum ATCC 25562; assay type: functional; procedure, shortened: as §2
[33] = tested on: Bifidobacterium thermophilum; test: Antimicrobial activity against 90 mins hydrogen peroxide-stressed Bifidobacterium thermophilum ATCC 25866 after 18 hrs; assay type: functional; procedure, shortened: as §4
Bifidobacterium breve [34] = test: Antimicrobial activity against 90 mins hydrogen peroxide-stressed Bifidobacterium breve ATCC 15700 after 18 hrs; assay type: functional; procedure, shortened: as §4
Bifidobacterium breve [35] = test: Antimicrobial activity against 90 mins oxgall-stressed Bifidobacterium breve ATCC 15700 after 18 hrs; assay type: functional; procedure, shortened: as §3
Bifidobacterium longum [36] = test: Antimicrobial activity against 90 mins oxgall-stressed Bifidobacterium longum ATCC 15708 after 18 hrs; assay type: functional; procedure, shortened: as §3
[37] = tested on: Bifidobacterium thermophilum; test: Antimicrobial activity against 60 min 1 M HCl-stressed Bifidobacterium thermophilum ATCC 25866 after 18 hrs; assay type: functional; procedure, shortened: as §1
Bifidobacterium longum [38] = test: Antimicrobial activity against Bifidobacterium longum ATCC 15708; assay type: functional; procedure, shortened: as §2
Bifidobacterium longum [39] = test: Antimicrobial activity against 90 mins oxgall-stressed Bifidobacterium longum P/N 601377 after 18 hrs; assay type: functional; procedure, shortened: as §3
Bifidobacterium bifidum [40] = test: Antimicrobial activity against Bifidobacterium bifidum ATCC 15696; assay type: functional; procedure, shortened: as §2
Bifidobacterium breve [41] = test: Antimicrobial activity against Bifidobacterium breve ATCC 15700; assay type: functional; procedure, shortened: as §2
Bifidobacterium animalis [42] = test: Antimicrobial activity against 60 min 1 M HCl-stressed Bifidobacterium animalis ATCC 27536 after 18 hrs; assay type: functional; procedure, shortened: as §1
Bifidobacterium bifidum [43] = test: Antimicrobial activity against 90 mins oxgall-stressed Bifidobacterium bifidum ATCC 15696 after 18 hrs; assay type: functional; procedure, shortened: as §3
Bifidobacterium bifidum [44] = test: Antimicrobial activity against 90 mins oxgall-stressed Bifidobacterium bifidum R0071 after 18 hrs; assay type: functional; procedure, shortened: as §3
Bifidobacterium longum [45] = test: Antimicrobial activity against 90 mins hydrogen peroxide-stressed Bifidobacterium longum ATCC 15708 after 18 hrs; assay type: functional; procedure, shortened: as §4
Bifidobacterium longum [46] = test: Antimicrobial activity against 60 min 1 M HCl-stressed Bifidobacterium longum R0175 after 18 hrs; assay type: functional; procedure, shortened: as §1
Bifidobacterium breve [47] = test: Antimicrobial activity against 60 min 1 M HCl-stressed Bifidobacterium breve R0070 after 18 hrs; assay type: functional; procedure, shortened: as §1

Q: With CN(C)[C@@H]1C(O)=C(C(N)=O)C(=O)[C@@]2(O)C(O)=C3C(=O)c4c(O)cccc4[C@@](C)(O)[C@H]3C[C@@H]12.Cl [TETRACYCLINE HYDROCHLORIDE] as the compound, how does the MIC (Bifidobacterium longum [1]) read?
A: 62.5 µg/mL

Q: What about the MIC (Bifidobacterium breve [2]) of the same compound?
A: 62.5 µg/mL

Q: And the MIC [3]?
A: 62.5 µg/mL

Q: And the MIC (Bifidobacterium longum [4])?
A: 125 µg/mL

Q: And the MIC [5]?
A: 125 µg/mL

Q: And the MIC (Bifidobacterium breve [6])?
A: 62.5 µg/mL

Q: What about the MIC (Bifidobacterium longum [7]) of the same compound?
A: 15.6 µg/mL

Q: What about the MIC (Bifidobacterium longum [8]) of the same compound?
A: 62.5 µg/mL

Q: And the MIC (Bifidobacterium animalis [9])?
A: 62.5 µg/mL

Q: And the MIC (Bifidobacterium bifidum [10])?
A: 3.9 µg/mL

Q: And the MIC (Bifidobacterium bifidum [11])?
A: 31.2 µg/mL

Q: What about the MIC (Bifidobacterium animalis [12]) of the same compound?
A: 3.9 µg/mL

Q: What about the MIC (Bifidobacterium bifidum [13]) of the same compound?
A: 62.5 µg/mL

Q: And the MIC [14]?
A: 125 µg/mL

Q: What about the MIC (Bifidobacterium longum [15]) of the same compound?
A: 62.5 µg/mL

Q: And the MIC [16]?
A: 0.98 µg/mL

Q: And the MIC [17]?
A: 250 µg/mL

Q: And the MIC (Bifidobacterium bifidum [18])?
A: 31.2 µg/mL

Q: And the MIC (Bifidobacterium breve [19])?
A: 250 µg/mL

Q: What about the MIC (Bifidobacterium longum [20]) of the same compound?
A: 125 µg/mL

Q: And the MIC (Bifidobacterium longum [21])?
A: 0.98 µg/mL

Q: And the MIC (Bifidobacterium bifidum [22])?
A: 7.8 µg/mL

Q: What about the MIC (Bifidobacterium longum [23]) of the same compound?
A: 125 µg/mL

Q: And the MIC [24]?
A: 125 µg/mL

Q: And the MIC (Bifidobacterium bifidum [25])?
A: 0.98 µg/mL

Q: What about the MIC (Bifidobacterium longum [26]) of the same compound?
A: 7.8 µg/mL

Q: And the MIC (Bifidobacterium bifidum [27])?
A: 15.6 µg/mL

Q: What about the MIC (Bifidobacterium longum [28]) of the same compound?
A: 15.6 µg/mL

Q: And the MIC (Bifidobacterium animalis [29])?
A: 125 µg/mL

Q: What about the MIC (Bifidobacterium breve [30]) of the same compound?
A: 7.8 µg/mL

Q: And the MIC [31]?
A: 125 µg/mL

Q: What about the MIC [32] of the same compound?
A: 15.6 µg/mL

Q: What about the MIC [33] of the same compound?
A: 15.6 µg/mL

Q: What about the MIC (Bifidobacterium breve [34]) of the same compound?
A: 31.2 µg/mL

Q: And the MIC (Bifidobacterium breve [35])?
A: 31.2 µg/mL

Q: And the MIC (Bifidobacterium longum [36])?
A: 125 µg/mL

Q: And the MIC [37]?
A: 125 µg/mL

Q: What about the MIC (Bifidobacterium longum [38]) of the same compound?
A: 31.2 µg/mL

Q: What about the MIC (Bifidobacterium longum [39]) of the same compound?
A: 62.5 µg/mL

Q: And the MIC (Bifidobacterium bifidum [40])?
A: 31.2 µg/mL

Q: What about the MIC (Bifidobacterium breve [41]) of the same compound?
A: 31.2 µg/mL

Q: And the MIC (Bifidobacterium animalis [42])?
A: 62.5 µg/mL

Q: What about the MIC (Bifidobacterium bifidum [43]) of the same compound?
A: 125 µg/mL

Q: What about the MIC (Bifidobacterium bifidum [44]) of the same compound?
A: 62.5 µg/mL

Q: And the MIC (Bifidobacterium longum [45])?
A: 31.2 µg/mL

Q: And the MIC (Bifidobacterium longum [46])?
A: 0.98 µg/mL

Q: What about the MIC (Bifidobacterium breve [47]) of the same compound?
A: 31.2 µg/mL
